Experiments:
Neutrophil elastase [1] = target: T1, Neutrophil elastase (Homo sapiens, UniProt P08246); assay: Inhibitory activity against human leukocyte elastase at 10e-6 M
T1 sequence (P08246 whole entry): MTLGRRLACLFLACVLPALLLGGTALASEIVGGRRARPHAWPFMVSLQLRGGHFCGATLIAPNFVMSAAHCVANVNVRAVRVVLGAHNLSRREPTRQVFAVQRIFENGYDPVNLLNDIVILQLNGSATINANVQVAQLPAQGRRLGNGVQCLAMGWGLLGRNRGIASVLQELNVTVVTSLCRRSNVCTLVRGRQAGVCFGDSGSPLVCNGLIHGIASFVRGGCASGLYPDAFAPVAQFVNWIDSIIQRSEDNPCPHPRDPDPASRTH

[2] = target: T2, Neutrophil elastase (Homo sapiens) (UniProt P08246); assay: Inhibitory activity against [14C]-Elastin hydrolysis at 2 uM concentration and 3h.
T2 sequence (whole entry): T1 sequence (P08246 whole entry)
In short: (§1)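 Elastase digestion of [¹⁴C]elastin, quantitated by radiolabel release (method of Bielefeld et al.). Substrate, inhibitor and elastase were all present for the whole run, and % inhibition was read at 1, 2 and 3 h.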

[3] = target: T2, Neutrophil elastase (Homo sapiens); assay: Inhibitory activity against [14C]-Elastin hydrolysis at 3 uM concentration and 3h.; in short: as §1
[4] = target: T2, Neutrophil elastase (Homo sapiens); assay: Inhibitory activity against [14C]elastin hydrolysis at 4 uM concentration and 1h.; in short: as §1
Neutrophil elastase [5] = target: T1, Neutrophil elastase; assay: Inhibitory activity against human leukocyte elastase at 10e-7 M
[6] = target: T2, Neutrophil elastase (Homo sapiens); assay: Inhibitory activity against [14C]elastin hydrolysis at 2 uM concentration and 1h.; in short: as §1
[7] = target: T2, Neutrophil elastase (Homo sapiens); assay: Inhibitory activity against [14C]elastin hydrolysis at 3 uM concentration and 1h.; in short: as §1
[8] = target: T2, Neutrophil elastase (Homo sapiens); assay: Inhibitory activity against [14C]-Elastin hydrolysis at 2 uM concentration and 2 hr.; in short: as §1
[9] = target: T2, Neutrophil elastase (Homo sapiens); assay: Inhibitory activity against [14C]elastin hydrolysis at 4 uM concentration and 3h.; in short: as §1
[10] = target: T2, Neutrophil elastase (Homo sapiens); assay: Inhibitory activity against [14C]elastin hydrolysis at 3 uM concentration and 2 hr.; in short: as §1
[11] = target: T2, Neutrophil elastase (Homo sapiens); assay: Inhibitory activity against [14C]elastin hydrolysis at 4 uM concentration and 2 hr.; in short: as §1
Neutrophil elastase [12] = target: T1, Neutrophil elastase; assay: Inhibitory activity against human leukocyte elastase at 10e-5 M
In short: (§2)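 HLE activity followed as rise in absorbance at 410 nm from nitroanilide release; substrate (methoxysuccinyl)Ala-Ala-Pro-Val nitroanilide at 10⁻⁴ M. Run in 0.2 M Tris, pH 8.0, 30 °C. Inhibitors and substrate dissolved in DMSO, which made up 10% of the final medium. Enzyme titrated to give 0.12 OD unit/min per 10 mm path.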

Neutrophil elastase [13] = target: T1, Neutrophil elastase; assay: Inhibitory activity against human leukocyte elastase; No inhibition at 1x10E-2 M; in short: as §2
[14] = target: T2, Neutrophil elastase (Homo sapiens); assay: Inhibitory activity against [14C]elastin hydrolysis at 1 uM concentration and 2 hr.; in short: as §1
[15] = target: T2, Neutrophil elastase (Homo sapiens); assay: Inhibitory activity against [14C]elastin hydrolysis at 1 uM concentration and 1h.; in short: as §1
[16] = target: T2, Neutrophil elastase (Homo sapiens); assay: (§3) Inhibitory activity against human leukocyte elastase at 10e-4 M; in short: as §2
Neutrophil elastase [17] = target: T1, Neutrophil elastase; assay: as §3; in short: as §2
Neutrophil elastase [18] = target: T1, Neutrophil elastase; assay: Inhibitory activity against human leukocyte elastase at 10e-9 M; in short: as §2
[19] = Inhibitory activity against pancreatic elastase; IA = Inactive at 10e-5 M
[20] = Inhibitory activity against Hog pancreatic elastase; IA = Inactive at 10e-5 M; set-up: species or system Sus scrofa
[21] = target: T2, Neutrophil elastase (Homo sapiens); assay: Inhibitory activity against [14C]elastin hydrolysis at 0.5 uM concentration and 3h.; in short: as §1
[22] = target: T2, Neutrophil elastase (Homo sapiens); assay: Inhibitory activity against [14C]elastin hydrolysis at 0.5 uM concentration and 1h.; in short: as §1
[23] = target: T2, Neutrophil elastase (Homo sapiens); assay: Inhibitory activity against [14C]elastin hydrolysis at 1 uM concentration and 3h.; in short: as §1
[24] = target: T2, Neutrophil elastase (Homo sapiens); assay: Inhibitory activity against [14C]-Elastin hydrolysis at 0.5 uM concentration and 2 hr.; in short: as §1
Neutrophil elastase [25] = target: T1, Neutrophil elastase; assay: Inhibitory activity against human leukocyte elastase at 10e-8 M
[26] = Inhibitory activity against Hog pancreatic elastase;IA = Inactive at 10e-5 M; set-up: species or system Sus scrofa

CCCCCCC/C=C/CCCCCCCCC(=O)Oc1coc(COC(=O)CCCCCCC/C=C/CCCCCCCC)cc1=O
IC50 (Neutrophil elastase [1]): 6.1 µM

CCCCCCCC/C=C/CCCCCCCCCCCC(=O)OCc1cc(=O)c(OC(=O)C(C)(C)C)co1
inhibition [2]: 13% | inhibition [3]: 32% | inhibition [4]: 77% | IC50 (Neutrophil elastase [5]): 0.16 µM | inhibition [6]: 61% | inhibition [7]: 74% | inhibition [8]: 33% | inhibition [9]: 22% | inhibition [10]: 46% | inhibition [11]: 50%

CC(CO)Cc1cc(C(=O)c2ccccc2)ccc1OC(=O)C(C)(C)C (stereo not given)
IC50 (Neutrophil elastase [1]): 1.5 µM

CC(C)(C)C(=O)Oc1ccccc1C(=O)c1ccccc1OC(=O)C(C)(C)C
IC50 (Neutrophil elastase [1]): 8 µM

CCCCCCCCCCCCCCCCCCCC(=O)OCc1cc(=O)c(O)co1
IC50 (Neutrophil elastase [5]): 9 µM

C=C(C)Cc1cc(C(=O)c2ccccc2)ccc1OC(=O)C(C)(C)C
IC50 (Neutrophil elastase [5]): 0.85 µM

CC(=O)NC(C)(C)C(=O)Oc1ccc(C(=O)c2ccccc2)cc1
IC50 (Neutrophil elastase [12]): 19 µM

CC1(C)Cc2cc(C(=O)c3ccccc3)ccc2OC1=O
IC50 (Neutrophil elastase [13]): No inhibition

CC1C(=O)Oc2ccc(C(=O)c3ccccc3)cc21 (stereo not given)
IC50 (Neutrophil elastase [13]): No inhibition

O=C(c1ccccc1)c1ccc(OC(=O)C2CC2)cc1
IC50 (Neutrophil elastase [1]): 1.4 µM

Cc1cc(C)c(C(=O)OCc2cc(=O)c(OC(=O)C(C)(C)C)co2)c(C)c1
IC50 (Neutrophil elastase [1]): 8.4 µM

CC1(C)C(=O)Oc2ccc(C(=O)c3ccccc3)cc21
IC50 (Neutrophil elastase [13]): No inhibition

CC(C)(C)C(=O)Oc1ccccc1C(=O)c1ccccc1
IC50 (Neutrophil elastase [5]): 10 µM

CC(C)(C)C(=O)Oc1ccc(C(OC(=O)CCC(=O)O)c2ccc(OC(=O)C(C)(C)C)cc2)cc1
IC50 (Neutrophil elastase [1]): 3 µM

CC(C)(C)C(=O)Oc1coc(COC2CCOCC2)cc1=O
IC50 (Neutrophil elastase [12]): 43 µM

CC(C)(C)C(=O)Oc1ccc(S(=O)(=O)c2ccc(O)cc2)cc1
IC50 (Neutrophil elastase [5]): 1.8 µM

CC(C=O)Cc1cc(C(=O)c2ccccc2)ccc1OC(=O)C(C)(C)C (stereo not given)
IC50 (Neutrophil elastase [5]): 0.8 µM

CC(C)(C)C(=O)Oc1ccc(S(=O)(=O)c2ccc(OC(=O)C(C)(C)C)cc2)cc1
inhibition [2]: 8% | inhibition [14]: 14% | inhibition [3]: 29% | inhibition [6]: 39% | inhibition [7]: 56% | inhibition [15]: 29% | inhibition [8]: 29% | inhibition [10]: 40%

CC(C)(C)C(=O)Oc1coc(COC(c2ccccc2)(c2ccccc2)c2ccccc2)cc1=O
IC50 (Neutrophil elastase [1]): 1 µM

O=c1cc(COC2CCOCC2)occ1OC(=O)[C@]12C[C@H]3C[C@H](C[C@H](C3)C1)C2
inhibition [16]: 33%

CC1Cc2cc(C(=O)c3ccccc3)ccc2OC1=O (stereo not given)
IC50 (Neutrophil elastase [13]): No inhibition

CC(C)(C)C(=O)Oc1ccc(C(=O)c2ccc(Cl)cc2)cc1
IC50 (Neutrophil elastase [5]): 0.14 µM

CC(C)(C)C(=O)Oc1ccc(Oc2ccc(OC(=O)C(C)(C)C)cc2)cc1
IC50 (Neutrophil elastase [5]): 0.45 µM

CCCCCCCCCCCCCCCC(=O)OCc1cc(=O)c(O)co1
IC50 (Neutrophil elastase [17]): 100 µM

CCCCCCCC/C=C/CCCCCCCC(=O)OCc1cc(=O)c(OC(=O)C(C)(C)C)co1
IC50 (Neutrophil elastase [5]): 0.3 µM

C=C(C)C(=O)Oc1ccc(C(=O)c2ccccc2)cc1
IC50 (Neutrophil elastase [18]): 1.9 µM

CCCCCCCCCCCCCCCCCCCC(=O)OCc1cc(=O)c(OC(=O)C(C)(C)C)co1
IC50 (Neutrophil elastase [5]): 0.13 µM

CC(C)(C)C(=O)Oc1ccc(C(=O)OCc2cc(=O)c(OC(=O)C(C)(C)C)co2)cc1
IC50 [19]: Not Active | IC50 [20]: Not Active | IC50 (Neutrophil elastase [5]): 0.2 µM

O=C1CCc2cc(C(=O)c3ccccc3)ccc2O1
IC50 (Neutrophil elastase [13]): No inhibition

CC(=O)Oc1ccc(C(=O)c2ccccc2)cc1
IC50 (Neutrophil elastase [12]): 16 µM

CC(C(=O)O)c1cc(C(=O)c2ccccc2)ccc1OC(=O)C(C)(C)C (stereo not given)
IC50 (Neutrophil elastase [12]): 12 µM

CCC(C)CC(=O)Oc1ccc(C(=O)c2ccc(OC(=O)CC(C)CC)cc2OC(=O)CC(C)CC)c(OC(=O)CC(C)CC)c1 (stereo not given)
IC50 (Neutrophil elastase [1]): 1.5 µM

CCC(=O)Oc1ccc(C(=O)c2ccccc2)cc1
IC50 (Neutrophil elastase [1]): 6.2 µM

CC(C)(C)C(=O)Oc1ccc(C(=O)c2ccc(OC(=O)C(C)(C)C)cc2OC(=O)C(C)(C)C)cc1
inhibition [21]: 6% | inhibition [22]: 20% | inhibition [2]: 76% | inhibition [14]: 63% | inhibition [23]: 47% | inhibition [24]: 19% | inhibition [6]: 81% | inhibition [15]: 45% | inhibition [8]: 81%

CC(C)(C)C(=O)Oc1ccc(C(O)c2ccc(OC(=O)C(C)(C)C)cc2)cc1
IC50 (Neutrophil elastase [1]): 1.5 µM

CCCCCC/C=C/CCCCCCCC(=O)OCc1cc(=O)c(OC(=O)C(C)(C)C)co1
IC50 [19]: Not Active | IC50 [20]: Not Active | IC50 (Neutrophil elastase [5]): 0.13 µM

O=C(c1ccccc1)c1ccc(OC(=O)C2CCCCC2)cc1
IC50 (Neutrophil elastase [12]): 20 µM

CC(C)(C)C(=O)OCc1cc(=O)c(OC(=O)C(C)(C)C)co1
IC50 (Neutrophil elastase [12]): 36 µM

CCCCCCCC/C=C/CCCCCCCCCC(=O)OCc1cc(=O)c(OC(=O)C(C)(C)C)co1
IC50 (Neutrophil elastase [5]): 0.21 µM

CC(C)(C)C(=O)Oc1coc(COC(=O)c2ccc(-c3ccccc3)cc2)cc1=O
IC50 (Neutrophil elastase [1]): 1.9 µM

CC(C)(C)C(=O)Oc1ccc(C(=O)c2ccccc2)c(OC(=O)C(C)(C)C)c1
inhibition [2]: 9% | inhibition [14]: 10% | inhibition [3]: 10% | inhibition [6]: 36% | inhibition [7]: 62% | inhibition [15]: 14% | inhibition [8]: 12% | inhibition [10]: 32%

CCCCCCCCCCCCC(C)(C)C(=O)OCc1cc(=O)c(OC(=O)C(C)(C)C)co1
IC50 (Neutrophil elastase [5]): 0.6 µM

CC(C)(C)C(=O)Oc1ccc(Cc2ccc(OC(=O)C(C)(C)C)cc2)cc1
IC50 (Neutrophil elastase [5]): 0.46 µM

CC(C)(C)C(=O)Oc1ccc(C(=O)c2ccc(O)cc2)cc1
IC50 (Neutrophil elastase [1]): 2.7 µM

CCCCCCCCCCCCCCCCCC(=O)OCc1cc(=O)c(OC(=O)C(C)C)co1
IC50 (Neutrophil elastase [25]): 0.072 µM

CC(C)(C)C(=O)Oc1ccccc1C(=O)OCc1cc(=O)c(OC(=O)C(C)(C)C)co1
IC50 (Neutrophil elastase [1]): 5.4 µM

CCCCCCCC/C=C/CCCCCCCC(=O)OCc1cc(=O)c(OC(=O)[C@]23C[C@H]4C[C@H](C[C@H](C4)C2)C3)co1
IC50 (Neutrophil elastase [12]): 80 µM

CCCCCCCCCCCCCCCCCC(=O)OCc1cc(=O)c(OC(=O)C(C)(C)C)co1
inhibition [2]: 9% | IC50 [26]: Not Active | IC50 [19]: Not Active | inhibition [3]: 13% | inhibition [4]: 79% | IC50 (Neutrophil elastase [5]): 0.1 µM | inhibition [6]: 57% | inhibition [7]: 67% | inhibition [8]: 21% | inhibition [9]: 21% | inhibition [10]: 39% | inhibition [11]: 53%

CCCCCCCCCCCCCCCC(=O)OCc1cc(=O)c(OC(=O)C(C)(C)C)co1
IC50 (Neutrophil elastase [5]): 0.11 µM

CC(C)(C)C(=O)Oc1cc(C(=O)OCc2cc(=O)c(OC(=O)C(C)(C)C)co2)cc(OC(=O)C(C)(C)C)c1OC(=O)C(C)(C)C
inhibition [2]: 5% | inhibition [14]: 15% | inhibition [23]: 3% | inhibition [3]: 31% | IC50 (Neutrophil elastase [5]): 0.1 µM | inhibition [6]: 58% | inhibition [7]: 71% | inhibition [15]: 39% | inhibition [8]: 44% | inhibition [10]: 67%

From ChEMBL document CHEMBL1124104, “(Acyloxy)benzophenones and (acyloxy)-4-pyrones. A new class of inhibitors of human neutrophil elastase” (J Med Chem, 1988)
